Fewer inactive variants are shown than the library holds.
B1: tRNA (parent)
chain: GUUCCGUUGGCGUAAUGGUAACGCGUCUCCCUCCUAAGGAGAAGACUGCGGGUUCGAGUCCCGUACGGAACG

Variants of: B1
Assay: yeast fitness relative to wild type (ratio to wild type); higher = fitter; tRNA-Arg(CCU), competitive growth, 37 C, YPD
Outline: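 Genotype frequency changes were the basis for Darwinian fitness relative to wild type. The frequencies came from 100-nucleotide paired-end sequencing of gene amplicons from the start population and each end population of pooled yeast strains with tRNA-Arg(CCU) gene variants at the native locus. Competition ran in YPD at 37°C for 24 hours in six replicates, genotypes needed ≥ 100 starting reads, and estimates < 0.5 were set to 0.5.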

Compared with C27G G41C, C27G G39C A69U is lower in yeast fitness: 1.01 for the first, 0.566 for the second.

First: C27G C29A C55G
Second: C27G A36U A45U A69C
The yeast fitness of the first is lower: at most 0.5 for the first, 0.577 for the second.

First: C27G G48C G56C
Second: C27G C46U U54C
The yeast fitness of the first is lower: at most 0.5 for the first, 0.738 for the second.

First: C27U A43C A69U
Second: C27G C46A C49G
The yeast fitness of the first is higher: 0.882 for the first, 0.704 for the second.

Going from C27A G44C G51A to C27G A37G A70C, the yeast fitness rises from at most 0.5 to 0.533.

C27G C49A A57U and C27U A36U G38C A43C C66U cannot be ordered by yeast fitness: at most 0.5 for the first, at most 0.5 for the second.

Compared with C27U A69C, C27A U47C is lower in yeast fitness: 1.01 for the first, 0.975 for the second.

Going from C27G C29A C33A A43C to C27G A37G G38A, the yeast fitness falls from 0.574 to at most 0.5.

Compared with C27G C30U, C27G C30A is higher in yeast fitness: 0.619 for the first, 0.632 for the second.

First: C27G C34G C46U
Second: C27G G48C A57U
The yeast fitness of the first is higher: 0.65 for the first, at most 0.5 for the second.

First: C27G A43C G56C
Second: C27G C46G A65G
The yeast fitness of the first is lower: at most 0.5 for the first, 0.631 for the second.

C27G C31U A65U A70U and C27G C31A C60G cannot be ordered by yeast fitness: at most 0.5 for the first, at most 0.5 for the second.

First: C27G G44C A45G U64G
Second: C27U A43C G68U
The yeast fitness of the first is lower: at most 0.5 for the first, 0.612 for the second.

C27G A45U G67A and C27A U59C C62A cannot be ordered by yeast fitness: at most 0.5 for the first, at most 0.5 for the second.

C27G U28A C30G C31U A40G G67A and C27G C46U C62U G68C cannot be ordered by yeast fitness: at most 0.5 for the first, at most 0.5 for the second.

Compared with C27G C29U A37G A45G C60A G68A, C27G A42G is higher in yeast fitness: at most 0.5 for the first, 0.607 for the second.

Compared with C27G A42C, C27G A36U is higher in yeast fitness: 0.586 for the first, 0.666 for the second.

First: C27G A36G
Second: C27G U32C A42C G48C C55G C60U G68C
The yeast fitness of the first is higher: 0.542 for the first, at most 0.5 for the second.

First: C27G U28C A45C G48A C55A
Second: C27G G63A C66G
The yeast fitness of the first is higher: 0.601 for the first, at most 0.5 for the second.

Compared with C27A U35C A57C, C27U A42U is higher in yeast fitness: 0.619 for the first, 1.09 for the second.

First: C27U A42C
Second: C27G A43C C62U
The yeast fitness of the first is higher: 0.997 for the first, 0.599 for the second.

C27U A40G C55U G56A U64G A69U and C27A U64A G68C cannot be ordered by yeast fitness: at most 0.5 for the first, at most 0.5 for the second.

First: C27G G41C C66U
Second: C27G C49U A65U
The yeast fitness of the first is higher: 0.747 for the first, at most 0.5 for the second.

First: C27G G39A C66U G68C
Second: C27G C31A C33G C49U G58C
The yeast fitness of the first is higher: 0.575 for the first, at most 0.5 for the second.

First: C27G C31G U59C
Second: C27G C31G U59A
The yeast fitness of the first is higher: 0.604 for the first, at most 0.5 for the second.

C27U A43G G52C C62U G63A and C27G C29A G52C cannot be ordered by yeast fitness: at most 0.5 for the first, at most 0.5 for the second.

Compared with C27G A37G G39A C61G, C27G C30G A43C is lower in yeast fitness: 0.821 for the first, at most 0.5 for the second.

First: C27G C33U A40G C49U A69C
Second: C27A U53A G58C A70C
The yeast fitness of the first is higher: 0.703 for the first, 0.57 for the second.

Going from C27G C46U G51A to C27G C30U G39C A40U G44C U47A G48A U53C C60A, the yeast fitness falls from 0.633 to at most 0.5.

Compared with C27G C33G G39A C46U C61U A69U, C27G G48A C60U is lower in yeast fitness: 0.585 for the first, at most 0.5 for the second.

Compared with C27G G48A C60G, C27U A36U is lower in yeast fitness: 0.751 for the first, 0.638 for the second.

Going from C27U A36C to C27G G68A, the yeast fitness rises from 0.541 to 0.607.

Compared with C27G U32G A42C, C27G G48C is higher in yeast fitness: at most 0.5 for the first, 0.632 for the second.

Going from C27G G48A to C27G C31A, the yeast fitness falls from 0.565 to 0.501.

Compared with C27G C31G, C27G C31U is higher in yeast fitness: 0.74 for the first, 0.772 for the second.

First: C27U A45U C66U
Second: C27U A40C
The yeast fitness of the first is lower: 0.7 for the first, 0.809 for the second.

First: C27G G48A G51A
Second: C27G U28G A36U A45U C49G
The yeast fitness of the first is higher: 0.527 for the first, at most 0.5 for the second.

C27G A43U C55G and C27G C31G U54G A70C cannot be ordered by yeast fitness: at most 0.5 for the first, at most 0.5 for the second.

Compared with C27G A37G U53A, C27G G39C C61U is lower in yeast fitness: 0.632 for the first, 0.577 for the second.

Going from C27G C33G to C27G C33A, the yeast fitness rises from 0.524 to 0.593.

Going from C27G G56A to C27U A37U C66U, the yeast fitness falls from 0.614 to 0.542.

Going from C27G G51A G63C to C27U A42U U53G G68C, the yeast fitness rises from at most 0.5 to 0.545.

Compared with C27G A65G C66G, C27A U32G C62U A70C is higher in yeast fitness: at most 0.5 for the first, 0.547 for the second.

Compared with C27G C55G A70U, C27G A69G is higher in yeast fitness: 0.617 for the first, 0.652 for the second.

First: C27G A69C
Second: C27A G56A
The yeast fitness of the first is lower: 0.654 for the first, 0.707 for the second.

Compared with C27U A36G U47G G50A, C27G A37C is higher in yeast fitness: at most 0.5 for the first, 0.911 for the second.

C27G C34G and C27G A36G A40G A69U cannot be ordered by yeast fitness: at most 0.5 for the first, at most 0.5 for the second.

C27G A36G A40G A69C and C27G C29A A43U cannot be ordered by yeast fitness: at most 0.5 for the first, at most 0.5 for the second.

Compared with C27G C34A C60A, C27A U59A is higher in yeast fitness: 0.551 for the first, 0.876 for the second.

First: C27G C31G U53A G56A G63A
Second: C27G A43C C66A
The yeast fitness of the first is higher: 0.534 for the first, at most 0.5 for the second.

First: C27G A45U A70C
Second: C27G A65C
The yeast fitness of the first is lower: 0.614 for the first, 0.641 for the second.

Going from C27G U32G to C27G U32A, the yeast fitness rises from at most 0.5 to 0.539.

Compared with C27G U32C, C27G A36U G39C A69C is lower in yeast fitness: 0.935 for the first, 0.548 for the second.

Going from C27G C30A U47C to C27G A42C C55A, the yeast fitness rises from 0.535 to 0.682.

First: C27G C30G C62A
Second: C27U A43C A70U
The yeast fitness of the first is lower: at most 0.5 for the first, 0.749 for the second.

Compared with C27G A65U G68U, C27A G48A is higher in yeast fitness: 0.583 for the first, 0.995 for the second.

C27G C46G U53G G58C G68A and C27G G38A G67U cannot be ordered by yeast fitness: at most 0.5 for the first, at most 0.5 for the second.

C27G U28C G52A C60G G68U A69C and C27G G39A C61G C62G cannot be ordered by yeast fitness: at most 0.5 for the first, at most 0.5 for the second.

Going from C27G C49A G58C to C27G G56A A65G, the yeast fitness rises from at most 0.5 to 0.535.

C27G C34G A57G G67C A69U and C27U A36U G38C A43C G63A cannot be ordered by yeast fitness: at most 0.5 for the first, at most 0.5 for the second.

First: C27G C55A C66U
Second: C27G U32C A42C G48C C55G C60U
The yeast fitness of the first is higher: 0.545 for the first, at most 0.5 for the second.

C27G C30G U64G and C27G C30G C33G A37C G52C cannot be ordered by yeast fitness: at most 0.5 for the first, at most 0.5 for the second.

First: C27U A37U
Second: C27U A37G
The yeast fitness of the first is lower: 0.626 for the first, 0.899 for the second.

Going from C27U A37C to C27A U64C, the yeast fitness rises from 0.664 to 0.943.

Going from C27G C29G G51C to C27G A36G A69U, the yeast fitness rises from at most 0.5 to 0.641.

Compared with C27A G52A, C27G C31U C49G G58C is lower in yeast fitness: 0.619 for the first, at most 0.5 for the second.

C27G C31U A42G U53C and C27G A36G C61A A65U cannot be ordered by yeast fitness: at most 0.5 for the first, at most 0.5 for the second.

First: C27G C31U A37G G58C
Second: C27G G48A G67C A69U
The yeast fitness of the first is lower: at most 0.5 for the first, 0.525 for the second.

Compared with C27A G51A A70G, C27G A36U G39C G68C is higher in yeast fitness: at most 0.5 for the first, 0.533 for the second.

C27G G50A C55G C62G G67U and C27G A42U G52A cannot be ordered by yeast fitness: at most 0.5 for the first, at most 0.5 for the second.

Compared with C27G G39A C46U G67A, C27G C33G C55A is lower in yeast fitness: 0.581 for the first, at most 0.5 for the second.

C27A U54A A65U C66U and C27G C33G G41A A65C cannot be ordered by yeast fitness: at most 0.5 for the first, at most 0.5 for the second.

First: C27G A36U A69C
Second: C27G A40G G51A
The yeast fitness of the first is lower: at most 0.5 for the first, 0.541 for the second.

Compared with C27A G50C, C27A G50A is higher in yeast fitness: 0.721 for the first, 0.848 for the second.

Going from C27A G68A to C27A G68U, the yeast fitness rises from 0.787 to 0.805.

Going from C27G G38A to C27G C31A G56A, the yeast fitness falls from 0.745 to at most 0.5.

Going from C27U A36C G56C G68A A70U to C27G U28A A65U A70U, the yeast fitness rises from at most 0.5 to 0.558.

C27G U32G A36C C46G A70U and C27G A42C G50C G56A C66G cannot be ordered by yeast fitness: at most 0.5 for the first, at most 0.5 for the second.

C27A U35C A42U A69G and C27G A37G G63C U64C cannot be ordered by yeast fitness: at most 0.5 for the first, at most 0.5 for the second.

Going from C27G A42U C49U to C27G U32A G41A, the yeast fitness rises from 0.58 to 0.671.

Compared with C27G U32C A57G, C27G C49U U54G is lower in yeast fitness: 0.578 for the first, at most 0.5 for the second.

C27A U28G U64C and C27G A45U C55A G56A cannot be ordered by yeast fitness: at most 0.5 for the first, at most 0.5 for the second.

Going from C27G C46U A70G to C27G C46U A70C, the yeast fitness rises from 0.727 to 0.729.

With C27U A37C A40U A43U A65U the yeast fitness was at most 0.5.

Reference: the RNAGym collection of RNA variant scans (doi:10.1126/science.aae0568)
